We go through 14 compounds from ChEMBL document CHEMBL2062400, “RCAI-84, 91, and 105-108, ureido and thioureido analogs of KRN7000: their synthesis and bioactivity for mouse lymphocytes to produce Th1-biased cytokines” (Bioorg Med Chem, 2012).

The source made the active and inactive calls. No cut-off for these calls is given here.

Assay [1] deals with Mus musculus. The assay can be described thus: Immunostimulatory activity in C57BL/6J mouse assessed as IFNgamma level at 2 ug, iv upto 24 hrs by ELISA relative to KRN7000. Format: functional. On the technique in general: In an ELISA, binding on a coated surface is turned into a signal by an enzyme label.
Assay [2] relates to Mus musculus. The assay can be described thus: Immunostimulatory activity in C57BL/6J mouse assessed as IL4 level at 2 ug, iv by cytometric bead array method relative to KRN7000. Format: functional.
Assay [3] has as its system Mus musculus. The assay can be described thus: Immunostimulatory activity in C57BL/6J mouse assessed as IFNgamma level at 5 ug, ip at 16 hrs by sandwich ELISA relative to KRN7000. Type of assay: functional.
In assay [4] the test system is Mus musculus. The assay can be described thus: Immunostimulatory activity in C57BL/6J mouse assessed as IL4 level at 5 ug, ip at 2 hrs by sandwich ELISA relative to KRN7000. Type of assay: functional.
For assay [5], the system named is Mus musculus. The assay can be described thus: Immunostimulatory activity in C57BL/6J mouse assessed as increase in IFNgamma level at 2 ug, iv upto 24 hrs by ELISA. Format: functional, organism-based. Put shortly:
(§1)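 Mice were 8-week C57BL/6J kept under SPF conditions. Glycolipid was dissolved in DMSO (1.0 mg/mL, 80 °C, 30 min), diluted to 200 µg/mL in PBS with 0.5% Tween20, then to 10 µg/mL in PBS. A 200 µL dose (2 µg/mouse) was given iv. Retro-orbital plasma was taken at 3–60 h. IFN-γ was read by ELISA and IL-4 by CBA. Data are mean ± SD of 3 mice, repeated 3 times.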

The subject of assay [6] is Mus musculus. Put plainly: Immunostimulatory activity in C57BL/6J mouse assessed as increase in IL4 level at 2 ug, iv by cytometric bead array method. Type of assay: functional, organism-based. Put shortly:
as §1

Assay [7] relates to Mus musculus. The assay can be described thus: Immunostimulatory activity in C57BL/6J mouse assessed as increase in IL12p70 level at 2 ug, iv from 3 to 12 hrs by cytometric bead array method relative to KRN7000. Type of assay: functional, organism-based. The method, boiled down: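 Eight-week SPF C57BL/6J mice received 2 µg glycolipid iv (200 µL of 10 µg/mL in PBS, from a DMSO stock diluted in PBS/0.5% Tween20). Plasma was collected from the retro-orbital plexus with heparinized capillaries at 3, 6, 12, 24, 36, 48 and 60 h. IL-12p70 was quantified by cytometric bead array.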

As for `CCCCCCCCCCCCCCCCCC(=O)N[C@@H](CO[C@H]1O[C@H](CO)[C@H](O)[C@H](O)[C@H]1O)[C@H](O)[C@H](O)CCCCCCCCCCCCCC`, the Activity with Mus musculus [1] is given as 10%; in the assay on Mus musculus [2], 40%. As to `CCCCCCCCCCCCCCCCCCCCCCCCC(F)(F)C(=O)N[C@@H](CO[C@H]1O[C@H](CO)[C@H](O)[C@H](O)[C@H]1O)[C@H](O)[C@H](O)CCCCCCCCCCCCCC`, the Activity is given as 50% in the assay on Mus musculus [3] and 100% with Mus musculus [4]. As to `CCCCCCCCCCCCCC[C@@H](O)[C@@H](O)[C@H](CO[C@H]1O[C@H](CO)[C@H](O)[C@H](O)[C@H]1O)NC(=O)CCCCCc1ccccc1`, the outcome in the assay on Mus musculus [5] was inactive. As to `CCCCCCCCCCCCCC[C@@H](O)[C@@H](O)[C@H](CO[C@H]1O[C@H](CO)[C@H](O)[C@H](O)[C@H]1O)NC(=O)NCCCCCc1ccccc1`, the outcome with Mus musculus [5] and in the assay on Mus musculus [6] was inactive. In the case of `CCCCCCCCCCCCCC[C@@H](O)[C@@H](O)[C@H](CO[C@H]1O[C@H](CO)[C@H](O)[C@H](O)[C@H]1O)NC(=O)NCCCCCCCC`, the outcome in the assay with Mus musculus [5] and in the assay with Mus musculus [6] was Active.

Consider `CCCCCCCCCCCCCCCCCCCCCCCCNC(=O)N[C@@H](CO[C@H]1O[C@H](CO)[C@H](O)[C@H](O)[C@H]1O)[C@H](O)[C@H](O)CCCCCCCCCCCCCC`, for which the outcome in the assay on Mus musculus [5] and with Mus musculus [7] was Active. For `CCCCCCCCCCCCCCCCCCCCCCCCCC(=O)N[C@@H](CO[C@H]1O[C@H](CO)[C@H](O)[C@H](O)[C@H]1O)[C@H](O)[C@H](O)CCCCCCCCCCCCCC`, the outcome in the assay on Mus musculus [6] was Active. Regarding `CCCCCCCCCCCCCCCCCCCCCCCCCC(=O)N[C@@H](CS[C@H]1O[C@H](CO)[C@H](O)[C@H](O)[C@H]1O)[C@H](O)[C@H](O)CCCCCCCCCCCCCC`, the result with Mus musculus [5] was inactive.

Take `CCCCCCCCCCCCCCCCCCCCCCCCCC(=O)N[C@@H](CO[C@H]1C[C@H](CO)[C@H](O)[C@H](O)[C@H]1O)[C@H](O)[C@H](O)CCCCCCCCCCCCCC`: in the assay on Mus musculus [5], the result was Active. `CCCCCCCCCCCCCCCCCCCCCCCCNC(=O)N[C@@H](CO[C@H]1O[C@H](COC)[C@H](O)[C@H](O)[C@H]1O)[C@H](O)[C@H](O)CCCCCCCCCCCCCC`: the outcome with Mus musculus [5] and in the assay on Mus musculus [7] was Active. `CCCCCCCCCCCCCCCCNC(=O)N[C@@H](CO[C@H]1O[C@H](CO)[C@H](O)[C@H](O)[C@H]1O)[C@H](O)[C@H](O)CCCCCCCCCCCCCC`: the result in the assay on Mus musculus [5] and with Mus musculus [6] was Active.

Consider `CCCCCCCCCCCCCCCCCCCCCCCCCC(=O)N[C@@H](CO[C@H]1C[C@H](COC)[C@H](O)[C@H](O)[C@H]1O)[C@H](O)[C@H](O)CCCCCCCCCCCCCC`, for which the result in the assay with Mus musculus [5] was Active. For the compound `CCCCCCCCCCCCCCCCCCCCCCCCCC(=O)N[C@@H](CC[C@H]1O[C@H](CO)[C@H](O)[C@H](O)[C@H]1O)[C@H](O)[C@H](O)CCCCCCCCCCCCCC`, the result in the assay on Mus musculus [5] was Active. For the compound `CCCCCCCCCCCCCCCCNC(=S)N[C@@H](CO[C@H]1O[C@H](CO)[C@H](O)[C@H](O)[C@H]1O)[C@H](O)[C@H](O)CCCCCCCCCCCCCC`, the result in the assay with Mus musculus [5] and in the assay with Mus musculus [6] was inactive.
